CHO parental Ca: counter-screen for OX1R antagonists: effect in parental CHO cells | inhibition, % at 5.6 µM | AID 463079 | parental CHO-K1, ATP-induced calcium, Fluo-8 fluorescence | 330,000 tested, 0.63% active;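 active means inhibition above that plate's mean sample inhibition plus 3 SD, cut at about 26% in these data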
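Material: parental CHO cells / Compound: single nominal dose of 5.6 µM per compound / Signal: Fluo-8 fluorescence / Replicates: singlicate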
OX1R antag-1: blocks the human orexin 1 receptor; O43613; OX1R-expressing cells, FRET antagonist read-out; inhibition, % at 6.6 µM; 330,000 tested, 1.8% active; in the data active means inhibition mostly above about 38%, no sharp cut-off; inactive means mostly below about 40%
GalR3 antag: human GalR3 antagonism; O60755; HEK293 GalR3-CNG cAMP membrane potential fluorescence; galR3 body fused to GalR1 C-terminus; inhibition, % at 3 µM; 360,000 tested, 0.44% active; AID 651719;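 active means inhibition above the screen-wide average plus 3 SD, cut at about 13% in these data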;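 further: forskolin and galanin both at EC90 stimulate the cells; cAMP rise reported by CNG channel membrane potential dye signal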
Target sequence (O60755 1-299 limits assumed): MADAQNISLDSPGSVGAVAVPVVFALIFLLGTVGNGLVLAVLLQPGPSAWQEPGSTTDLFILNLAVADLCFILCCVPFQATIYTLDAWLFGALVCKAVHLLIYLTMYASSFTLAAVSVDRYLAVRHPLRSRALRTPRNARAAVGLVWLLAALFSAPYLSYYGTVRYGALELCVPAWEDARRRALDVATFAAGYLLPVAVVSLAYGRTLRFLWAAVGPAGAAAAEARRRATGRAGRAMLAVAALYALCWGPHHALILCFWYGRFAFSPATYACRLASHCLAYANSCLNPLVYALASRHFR
OX1R antag-2: antagonists of human orexin 1 receptor; O43613; CHO/OX1R cells, Fluo-8 calcium fluorescence, orexin A; inhibition, % at 5 µM; 330,000 tested, 0.43% active;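 active means inhibition above its plate's threshold, mean inhibition of all tested compounds on the plate plus 3 SD, cut at about 37% in these data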
TAAR1 agonist: human TAAR1 agonism | Q96RJ0 | CHO RD-HGA16 TAAR1, Fluo-8 calcium fluorescence; vehicle wells 0%, saturating PEA agonist 100% | activation, % at 3 µM | 360,000 tested, 0.99% active | AID 624467;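 active means activation above the mean activation of all test compounds in the run plus 3 SD, cut at about 38% in these data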
Target sequence (Q96RJ0 whole entry, looked up): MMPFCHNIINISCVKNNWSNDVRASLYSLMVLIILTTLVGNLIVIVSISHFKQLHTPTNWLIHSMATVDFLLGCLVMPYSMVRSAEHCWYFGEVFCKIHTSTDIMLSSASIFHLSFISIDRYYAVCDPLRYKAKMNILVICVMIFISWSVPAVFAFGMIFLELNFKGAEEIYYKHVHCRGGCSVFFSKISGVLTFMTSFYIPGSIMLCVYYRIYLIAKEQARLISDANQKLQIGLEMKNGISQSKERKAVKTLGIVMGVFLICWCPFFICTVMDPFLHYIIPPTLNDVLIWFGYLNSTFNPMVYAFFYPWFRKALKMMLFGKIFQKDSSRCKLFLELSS
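Test system: RD-HGA16 (CHO) cells co-expressing Gα16 and hTAAR1 | Doses: Single dose, 3 µM | Schedule: 17-24 h seeding, 75 min 37 °C dye, 30 min RT | Evaluation: % activation from peak over basal fluorescence ratio, DMSO-to-PEA scaled | Technique: Kinetic Fluo-8 calcium fluorescence | Benchmarks: Low control DMSO, high control PEA (EC100)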
TAAR1 antag: human TAAR1 antagonism; inhibition, % at 3 µM; Q96RJ0; CHO RD-HGA16 TAAR1, Fluo-8 calcium fluorescence, antagonist; 360,000 tested, 1.5% active;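 active means inhibition above a per-plate cutoff, the mean inhibition of test compounds on that plate plus 3 SD, cut at about 49% in these data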
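Material: CHO RD-HGA16 cells bearing hTAAR1; compound dosing: one-point dosing, 3 µM nominal final; schedule: dye loading 75 min at 37 °C, then 30 min room temperature; measured by: calcium fluorescence with Fluo-8; control set: vehicle and agonist controls; replication: n of 1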
OX1R HTRF confirm: OX1R (human) antagonism, HTRF confirmed; OX1R-expressing cells, HTRF antagonist assay; shares compounds with OX1R antag-1; inhibition, % at 6.6 µM; AID 492964; 1,800 tested, 49% active; in the data active means inhibition above about 55%;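 further: CHO cells expressing OX1R stimulated with orexin A at about EC80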
CHO-K1 HTRF cnt: counter-screen: parental CHO-K1 HTRF response. shares compounds with OX1R antag-1. parental CHO-K1 cells, HTRF counterscreen. inhibition, % at 6.6 µM. 1,800 tested, 48% active. AID 493232; in the data active means inhibition above about 17%
Large screens that a line does not name were inactive (follow-up assays come after a bar, where shown). Only some compounds are listed: those with a hit (about 4.3% of all), similar ones and a draw of the others.

CCCN1C(=O)S/C(=C/c2ccc(N3CCOCC3)o2)C1=O	none
Nc1ccc2c(c1)C(=O)C(=O)c1ccccc1-2	OX1R antag-1 active | OX1R HTRF confirm 83 | CHO-K1 HTRF cnt 41
CCn1c(=S)sc2c(=O)n(CC(=O)Nc3cccc(OC)c3)c(C)nc21	none
CC1(C)Cc2ccccc2C2=NNC(=O)C2=N1	OX1R antag-1 117 | OX1R HTRF confirm inactive | CHO-K1 HTRF cnt 78
COc1ccccc1OCCNC(=O)c1ccc2c(c1)CCC2	none
CCOC(=O)c1c(C)oc2c1c1c(c3ccccc32)OCN(Cc2ccccn2)C1	OX1R antag-1 84 | OX1R HTRF confirm inactive | CHO-K1 HTRF cnt inactive
Brc1cccc(-c2nc3c4ccccc4ccn3c2Cc2ccccc2)c1	none (no result: CHO parental Ca, OX1R antag-1, OX1R antag-2)
C=Cc1ccc(Cn2c(C)c(C(=O)NCc3ccc(C#N)cc3)sc2=O)cc1	none (no result: CHO parental Ca, OX1R antag-1, OX1R antag-2)
O=C(C[C@H]1C(=O)N(C2CCCCC2)C[C@@H]1c1ccccc1)Nc1ccc(Br)cc1	none (no result: CHO parental Ca, OX1R antag-1, OX1R antag-2)
O=S(=O)(Nc1nc2ccccc2nc1NCc1ccco1)c1ccc(F)cc1	OX1R antag-1 171 | OX1R HTRF confirm inactive | CHO-K1 HTRF cnt inactive
CC(C)(C)OC(=O)N/N=C\c1ccc([N+](=O)[O-])s1	OX1R antag-1 88 | OX1R HTRF confirm inactive | CHO-K1 HTRF cnt 44
CSc1cccc(NC(=O)/C=C/c2cccc(Cl)c2)c1	OX1R antag-1 78 | OX1R HTRF confirm 71 | CHO-K1 HTRF cnt inactive
Cc1c(CCOC(=O)c2cc([N+](=O)[O-])cc([N+](=O)[O-])c2)sc[n+]1CCCCS(=O)(=O)[O-]	OX1R antag-1 174 | OX1R HTRF confirm 72 | CHO-K1 HTRF cnt 85
O=C(NCC1CCN(C(=O)C(=O)c2cccs2)CC1)c1ccncc1	none (no result: CHO parental Ca, OX1R antag-1, OX1R antag-2)
COCCN(C(=S)Nc1c(C)cccc1C)C(C)c1cccs1 (stereo not drawn)	OX1R antag-1 147 | OX1R HTRF confirm inactive | CHO-K1 HTRF cnt inactive
COc1ccc(-c2ccc(S(=O)(=O)n3nc(OC(=O)c4cccs4)cc3N)cc2)cc1	none
Oc1ccc2ccccc2c1N=Nc1ccccn1	OX1R antag-1 86 | OX1R HTRF confirm inactive | CHO-K1 HTRF cnt 29
O=[N+]([O-])c1ccc2c(c1N1CCCCC1)=NC1(CCCCC1)[N+]=2[O-]	OX1R antag-1 77 | OX1R HTRF confirm inactive | CHO-K1 HTRF cnt 77
CC(=O)Nc1ccc2c(c1)c1ccccc1n2C(C)=O	OX1R antag-1 78 | OX1R HTRF confirm 71 | CHO-K1 HTRF cnt inactive
COc1cccc(C2c3[nH]c4ccccc4c3C[C@H]3C(=O)N(CCCO)CC(=O)N23)c1OC (stereo partly drawn)	none
CN(Cc1ccccc1)S(=O)(=O)c1ccccc1Br	none
CC(Sc1nnc(C2CC2)n1C1CC1)C(=O)N(C)Cc1cccc(F)c1 (stereo not drawn)	none
COc1ccc(C(=O)Nc2cc(OC)ccc2OC)cc1	none
CN(C(=O)CSc1ncc(C(F)(F)F)cc1Cl)c1c(N)n(Cc2ccccc2)c(=O)[nH]c1=O	OX1R antag-1 89 | OX1R HTRF confirm 68 | CHO-K1 HTRF cnt inactive
COCCn1c(C)cc(C(=O)CN2CCCCC2)c1C	none
O=C1C=C(c2ccc(F)cc2OCc2ccccc2)C[C@@H](c2ccc(Cl)cc2)C1	none
N#Cc1ccc(-c2nc3cc(Cl)ccc3c(=O)n2O)cc1	none
COc1ccc(N=CC2CCCCC2=O)c([N+](=O)[O-])c1 (stereo not drawn)	none (no result: CHO parental Ca, OX1R antag-1, OX1R antag-2)
COc1ccc(CN2C[C@H](O)COC[C@@H]3O[C@H](CC(=O)NCc4ccncn4)CC[C@H]32)cc1	none (no result: CHO parental Ca, OX1R antag-1, OX1R antag-2)
CN(C)c1ncnc2c1ncn2[C@H]1CN(CCN2CCOCC2)C[C@@H](CO)O1	none (no result: CHO parental Ca, OX1R antag-1, OX1R antag-2)
CSC1=N/C(=C/c2ccc(-n3cncn3)cc2)C(=O)N1	OX1R antag-1 86 | OX1R HTRF confirm inactive | CHO-K1 HTRF cnt 25
COc1ccc(OC)c(S(=O)(=O)NCC2CCN(C(=O)C(=O)c3cccs3)CC2)c1	none (no result: CHO parental Ca, OX1R antag-1, OX1R antag-2)
Clc1cccc(Nc2nc(-c3ccncc3)cs2)c1	OX1R antag-1 80 | OX1R HTRF confirm inactive | CHO-K1 HTRF cnt inactive
CN(C(=O)COC(=O)CSc1ccc(C(N)=O)cc1[N+](=O)[O-])C1CCS(=O)(=O)C1 (stereo not drawn)	OX1R antag-1 77 | OX1R HTRF confirm inactive | CHO-K1 HTRF cnt 69
CC(CC1C(C#N)=C(N)SC(N)=C1C#N)c1ccccc1 (stereo not drawn)	OX1R antag-1 88 | OX1R HTRF confirm inactive | CHO-K1 HTRF cnt inactive
CC(=O)NN1C(=O)c2ccc3c4c(ccc(c24)C1=O)C(=O)N(NC(C)=O)C3=O	OX1R antag-1 83 | OX1R HTRF confirm 69 | CHO-K1 HTRF cnt 174
CCOC(=O)CN1C=C(c2ccc3ccccc3n2)C(C[N+](=O)[O-])c2ccccc21 (stereo not drawn)	OX1R antag-1 117 (no result: GalR3 antag, TAAR1 agonist, TAAR1 antag) | OX1R HTRF confirm 55 | CHO-K1 HTRF cnt 67
Cc1nc2ccccc2c2oc(C(=O)Nc3ccc4c(c3)OCCO4)cc12	OX1R antag-1 95 | OX1R HTRF confirm 89 | CHO-K1 HTRF cnt inactive
F[B-](F)(F)COCc1ccccc1C#Cc1ccccc1	none (no result: CHO parental Ca, OX1R antag-1, OX1R antag-2)
O=C(O)/C=C/C(=O)Nc1ccc2c(c1)C(=O)c1ccccc1C2=O	OX1R antag-1 83 | OX1R HTRF confirm inactive | CHO-K1 HTRF cnt 50
CC(c1ccco1)N(C(=O)c1ccccc1NS(=O)(=O)c1ccc(Cl)c([N+](=O)[O-])c1)c1ccccn1 (stereo not drawn)	OX1R antag-1 98 | OX1R HTRF confirm inactive | CHO-K1 HTRF cnt inactive
CC(C)C[C@H]1CN(CCCC[C@@H]2CNC(=O)C(=O)N2Cc2ccccc2)C(=O)C(=O)N1CCC1CCCCC1	none (no result: CHO parental Ca, OX1R antag-1, OX1R antag-2)
CN(C)S(=O)(=O)c1cccc(NC(=O)COc2cccc3ccccc23)c1	none (no result: CHO parental Ca, OX1R antag-1, OX1R antag-2)
CC(C)(C)n1[nH]c2c3c(ccc2c1=O)C(=O)c1ccccc1C3=O	OX1R antag-1 129 | OX1R HTRF confirm inactive | CHO-K1 HTRF cnt 43
